# According to ChEMBL document CHEMBL1921722, “In vitro and in vivo evaluation of select kahalalide F analogs with antitumor and antifungal activities” (Bioorg Med Chem, 2011):
# Calls of active or inactive are those of the source.
# Columns and labels:
# [1] = system: HOP-62; assay: Cytotoxicity against human HOP62 cells by sulforhodamine B assay; assay type: functional
# How it was run: (§1)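 Run by the NCI Developmental Therapeutics Program on its 60-line human tumour cell panel using the standard procedure. Compounds went through a single-concentration prescreen first, and those active by NCI criteria went on to a five-concentration growth-inhibition test. GI50 is the concentration that cuts growth of treated cells to half that of untreated control cells.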
# [2] = system: HOP-62; assay: Cytotoxicity against human HOP62 cells assessed as cell growth at 8 nM by sulforhodamine B assay relative to control; assay type: functional; settings: read-out: Activity
# [3] = system: COLO 205; assay: Antitumor activity against human COLO205 cells xenografted in mouse assessed as tumor cell killing at 4.7 mg/kg, ip qd for 4 days by MTT assay; assay type: functional, organism-based; design: dose 4.7 mg/kg
# How it was run: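 Hollow-fiber assay in mice. Tumor lines were grown in RPMI-1640 with 10% FBS and 2 mM glutamine. Cells at 2 × 10^6 cells/ml were loaded into 1 mm PVDF fibers (500,000 Da cutoff), heat-sealed at 2 cm and held 24–48 h at 37 °C, 5% CO2 before implantation. Compound was given IP. Fibers were collected the day after the fourth treatment for MTT (OD 540 nm, group means). A ≥50% cut in percent net growth versus vehicle counted as positive.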
# [4] = system: UACC-62; assay: Cytotoxicity against human UACC62 cells by sulforhodamine B assay; assay type: functional
# How it was run: (§2)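 NCI Developmental Therapeutics Program 60-cell-line human tumor panel screen, run at NCI. A single-concentration pre-screen was followed by a five-concentration dose-response in 10-fold steps. GI50 is the concentration that reduces growth of treated cells to half that of untreated control cells. TGI is the concentration that completely halts growth.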
# [5] = system: SF-539; assay: Cytotoxicity against human SF539 cells assessed as cell growth at 8 nM by sulforhodamine B assay relative to control; assay type: functional; settings: read-out: Activity
# [6] = system: COLO 205; assay: Cytotoxicity against human COLO205 cells by sulforhodamine B assay; assay type: functional
# How it was run: (§3)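 Run at NCI in the DTP 60-cell-line human tumor panel by standard procedure. Compounds were first screened at a single concentration, then tested at five tenfold-spaced concentrations. GI50 is the concentration reducing treated-cell growth to half that of untreated controls; TGI is the concentration completely halting growth.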
# [7] = system: SF-539; assay: Cytotoxicity against human SF539 cells by sulforhodamine B assay; assay type: functional; how it was run: as §2
# [8] = system: OVCAR-5; assay: Cytotoxicity against human OVCAR5 cells assessed as cell growth at 8 uM by sulforhodamine B assay relative to control; assay type: functional; settings: read-out: Activity
# [9] = system: ACHN; assay: Cytotoxicity against human ACHN cells by sulforhodamine B assay; assay type: functional; how it was run: as §3
# [10] = system: NCI-H23; assay: Cytotoxicity against human NCI-H23 cells assessed as cell growth at 800 nM by sulforhodamine B assay relative to control; assay type: functional; settings: read-out: Activity
# [11] = system: COLO 205; assay: Cytotoxicity against human COLO205 cells assessed as cell growth at 800 nM by sulforhodamine B assay relative to control; assay type: functional; settings: read-out: Activity; how it was run: as §3
# [12] = system: U-251; assay: Cytotoxicity against human U251 cells assessed as cell growth at 80 nM by sulforhodamine B assay relative to control; assay type: functional; settings: read-out: Activity
# [13] = system: HOP-92; assay: Cytotoxicity against human HOP92 cells by sulforhodamine B assay; assay type: functional; how it was run: as §1
# [14] = system: Malme-3M; assay: Cytotoxicity against human MALME-3M cells assessed as cell growth at 80 uM by sulforhodamine B assay relative to control; assay type: functional; settings: read-out: Activity
# [15] = system: NCI/ADR-RES; assay: Cytotoxicity against human NCI/ADR-RES cells assessed as cell growth at 8 uM by sulforhodamine B assay relative to control; assay type: functional; settings: read-out: Activity
# [16] = system: SK-OV-3; assay: Cytotoxicity against human SKOV3 cells assessed as cell growth at 8 nM by sulforhodamine B assay relative to control; assay type: functional; settings: read-out: Activity
# [17] = system: KM12; assay: Cytotoxicity against human KM12 cells assessed as cell growth at 80 uM by sulforhodamine B assay relative to control; assay type: functional; settings: read-out: Activity
# [18] = system: T47D; assay: Cytotoxicity against human T47D cells assessed as cell growth at 8 uM by sulforhodamine B assay relative to control; assay type: functional; settings: read-out: Activity
# [19] = system: SNB-75; assay: Cytotoxicity against human SNB75 cells by sulforhodamine B assay; assay type: functional; how it was run: as §2
# [20] = system: MDA-MB-435; assay: Cytotoxicity against human MDA-MB-435 cells assessed as cell growth at 80 uM by sulforhodamine B assay relative to control; assay type: functional; settings: read-out: Activity
# [21] = system: Hs-578T; assay: Cytotoxicity against human Hs578T cells assessed as cell growth at 80 nM by sulforhodamine B assay relative to control; assay type: functional; settings: read-out: Activity
# [22] = system: HCC 2998; assay: Cytotoxicity against human HCC2998 cells assessed as cell growth at 800 nM by sulforhodamine B assay relative to control; assay type: functional; settings: read-out: Activity
# [23] = system: SK-OV-3; assay: Cytotoxicity against human SKOV3 cells assessed as cell growth at 80 nM by sulforhodamine B assay relative to control; assay type: functional; settings: read-out: Activity
# [24] = system: SF-295; assay: Cytotoxicity against human SF295 cells assessed as cell growth at 80 nM by sulforhodamine B assay relative to control; assay type: functional; settings: read-out: Activity
# [25] = system: HOP-92; assay: Cytotoxicity against human HOP92 cells assessed as cell growth at 8 nM by sulforhodamine B assay relative to control; assay type: functional; settings: read-out: Activity
# [26] = system: SK-MEL-2; assay: Cytotoxicity against human SK-MEL-2 cells assessed as cell growth at 8 uM by sulforhodamine B assay relative to control; assay type: functional; settings: read-out: Activity
# [27] = system: MDA-MB-231; assay: Cytotoxicity against human MDA-MB-231 cells assessed as cell growth at 80 nM by sulforhodamine B assay relative to control; assay type: functional; settings: read-out: Activity
# [28] = system: SK-OV-3; assay: Cytotoxicity against human SKOV3 cells assessed as cell growth at 8 uM by sulforhodamine B assay relative to control; assay type: functional; settings: read-out: Activity
# [29] = system: OVCAR-4; assay: Cytotoxicity against human OVCAR4 cells by sulforhodamine B assay; assay type: functional; how it was run: as §2
# [30] = system: MCF7; assay: Cytotoxicity against human MCF7 cells assessed as cell growth at 80 uM by sulforhodamine B assay relative to control; assay type: functional; settings: read-out: Activity
# [31] = system: RPMI-8226; assay: Cytotoxicity against human RPMI8226 cells assessed as cell growth at 8 nM by sulforhodamine B assay relative to control; assay type: functional; settings: read-out: Activity
# [32] = system: HCT-15; assay: Cytotoxicity against human HCT15 cells assessed as cell growth at 8 nM by sulforhodamine B assay relative to control; assay type: functional; settings: read-out: Activity
# [33] = system: HCT-15; assay: Cytotoxicity against human HCT15 cells by sulforhodamine B assay; assay type: functional; how it was run: as §1
# [34] = system: RXF 393; assay: Cytotoxicity against human RXF393 cells assessed as cell growth at 80 nM by sulforhodamine B assay relative to control; assay type: functional; settings: read-out: Activity
# [35] = system: SK-MEL-28; assay: Cytotoxicity against human SK-MEL-28 cells assessed as cell growth at 80 uM by sulforhodamine B assay relative to control; assay type: functional; settings: read-out: Activity
smiles,measurement,setting,value
C/C=C1\NC(=O)[C@H](Cc2ccccc2)NC(=O)[C@@H](C(C)C)NC(=O)[C@@H]([C@@H](C)CC)NC(=O)[C@H](NC(=O)[C@H](NC(=O)[C@H](CCCNCc2ccc(F)c(C)c2)NC(=O)[C@H]2CCCN2C(=O)[C@H](NC(=O)[C@@H](NC(=O)[C@@H](NC(=O)[C@H](NC(=O)CCCC(C)C)C(C)C)[C@@H](C)O)C(C)C)C(C)C)[C@@H](C)CC)[C@@H](C)OC(=O)[C@H](C(C)C)NC1=O,GI50,[1],1.2 µM
same,LC50,[1],4.37 µM
same,TGI,[1]; read-out: pTGI (converted),2.29 µM
same,growth at 0.008 µM,[2],101%
same,Activity,[3],inactive
same,GI50,[4],1.26 µM
same,LC50,[4],4.17 µM
same,TGI,[4]; read-out: pTGI (converted),2.29 µM
same,growth at 0.008 µM,[5],105%
same,GI50,[6]; read-out: GI50,0.135 µM
same,GI50,[6]; read-out: pGI50 (converted),0.135 µM
same,GI50,[7],1.29 µM
same,LC50,[7],4.37 µM
same,TGI,[7]; read-out: pTGI (converted),2.4 µM
same,growth at 8 µM,[8],-95%
same,LC50,[9],4.07 µM
same,GI50,[9]; read-out: GI50,1.12 µM
same,TGI,[9]; read-out: TGI,2.14 µM
same,GI50,[9]; read-out: pGI50 (converted),1.12 µM
same,TGI,[9]; read-out: pTGI (converted),2.14 µM
same,growth at 0.8 µM,[10],98%
same,growth at 0.8 µM,[11],-66%
same,growth at 0.08 µM,[12],100%
same,GI50,[13],1.41 µM
same,LC50,[13],6.17 µM
same,TGI,[13]; read-out: pTGI (converted),2.95 µM
same,growth at 80 µM,[14],12%
same,growth at 8 µM,[15],-76%
same,growth at 0.008 µM,[16],102%
same,growth at 80 µM,[17],-36%
same,growth at 8 µM,[18],-61%
same,GI50,[19]; read-out: GI50,0.37 µM
same,TGI,[19]; read-out: TGI,1.25 µM
same,GI50,[19]; read-out: pGI50 (converted),0.372 µM
same,TGI,[19]; read-out: pTGI (converted),1.26 µM
same,growth at 80 µM,[20],-36%
same,growth at 0.08 µM,[21],97%
same,growth at 0.8 µM,[22],-47%
same,growth at 0.08 µM,[23],105%
same,growth at 0.08 µM,[24],85%
same,growth at 0.008 µM,[25],104%
same,growth at 8 µM,[26],-80%
same,growth at 0.08 µM,[27],98%
same,growth at 8 µM,[28],-96%
same,GI50,[29],0.269 µM
same,TGI,[29]; read-out: pTGI (converted),0.955 µM
same,growth at 80 µM,[30],3%
same,growth at 0.008 µM,[31],128%
same,growth at 0.008 µM,[32],100%
same,LC50,[33],1.38 µM
same,GI50,[33]; read-out: GI50,0.181 µM
same,TGI,[33]; read-out: TGI,0.419 µM
same,GI50,[33]; read-out: pGI50 (converted),0.182 µM
same,TGI,[33]; read-out: pTGI (converted),0.417 µM
same,growth at 0.08 µM,[34],106%
same,growth at 80 µM,[35],1%
